# Reference: ChEMBL document CHEMBL4130628, “Identification and Pharmacological Profile of an Indane Based Series of Ghrelin Receptor Full Agonists” (J Med Chem, 2018)
# Calls of active or inactive are those of the source. The rule behind the calls is not given here.
# Key:
# Rattus norvegicus = assay: Renal clearance in Han-Wister rat at 1 mg/kg, iv bolus or 2 mg/kg, po after 24 hrs by LC-MS/MS analysis; type: ADME, organism-based; conditions: in vivo
# Cytochrome P450 2C19 [1] = molecular target: T1, Cytochrome P450 2C19 (Homo sapiens, UniProt P33261); assay: Drug metabolism assessed as CYP2C19 (unknown origin)-mediated hydroxylation of methyl group of indole; type: ADME
# Cytochrome P450 3A4 = Cytochrome P450 3A4 (Homo sapiens, UniProt P08684); assay: Inhibition of CYP3A4 (unknown origin); type: ADME
# [2] = Ratio of unbound drug level in brain to plasma in Beagle dog at 1 mg/kg, iv or 2 mg/kg, po after 24 hrs by LC-MS/MS analysis; type: ADME, organism-based, Canis lupus familiaris; conditions: read-out: K(p,uu,brain)
# Cytochrome P450 2C9 = Cytochrome P450 2C9 (Homo sapiens, UniProt P11712); assay: Inhibition of CYP2C9 (unknown origin); type: ADME
# Mu-type opioid receptor [3] = molecular target: T2, Mu-type opioid receptor (Homo sapiens, UniProt P35372); assay: Agonist activity at mu1-opioid receptor (unknown origin) by cell-based assay
# [4] = Intrinsic clearance in rat liver microsomes; type: ADME, microsome; conditions: read-out: CLH
# Cytochrome P450 2C19 [5] = molecular target: T1, Cytochrome P450 2C19; assay: Inhibition of CYP2C19 (unknown origin); type: ADME
# [6] = Intrinsic clearance in human liver microsomes; type: ADME, microsome; conditions: read-out: CLH
# [7] = Fraction absorbed in Beagle dog at 2 mg/kg, po after 24 hrs by LC-MS/MS analysis; type: ADME, organism-based, Canis lupus familiaris; conditions: in vivo, read-out: Fabs
# [8] = Oral bioavailability in Beagle dog at 2 mg/kg after 24 hrs by LC-MS/MS analysis; type: ADME, organism-based, Canis lupus familiaris; conditions: in vivo
# How it was run: (§1)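 Male/female beagles (2–5 y, 12–15 kg) were fasted overnight. IV: about 1 mg/Kg as a 15-min infusion to two animals, in 5% DMSO/95% SBE-β-CD (30% w/v) adjusted to pH 7.5. PO: about 2 mg/Kg by gavage, in the same vehicle or 0.5% HPMC/0.1% Tween 80 suspension. Jugular blood was drawn 0.03–24 h (IV) or 0.17–24 h (PO). K2-EDTA plasma analysed by LC-MS/MS.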
# Canis familiaris [9] = assay: Increase in plasma IGF1 level in Beagle dog at 8 mg/kg, po measured after 24 hrs post dose by ELIS; type: functional, organism-based; conditions: Canis lupus familiaris
# How it was run: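 Dog blood taken before dosing and at 15, 30, 45 min and 1, 2, 4, 7, 12, 24 h post dose into K2EDTA tubes. Centrifuged at 4°C; plasma frozen below -80°C until IGF-1 analysis.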
# [10] = molecular target: T3, Growth hormone secretagogue receptor type 1 (Homo sapiens, UniProt Q92847); assay: Displacement of human [125I]-ghrelin from GHS-R1a (unknown origin) expressed in HEK293 cell membranes after 1 hr by radioligand binding assay; conditions: read-out: IC50
# [11] = Apparent intrinsic permeability across apical to basolateral side in human Caco2 cells at pH 6.5; type: ADME, cell-based; conditions: Caco-2, pH 6.5
# [12] = Efflux ratio of apparent permeability across basolateral to apical over apical to basolateral side in human Caco2 cells; type: ADME, cell-based; conditions: Caco-2
# How it was run: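 Caco-2 monolayers; Papp measured in both directions at pH 7.4 (units 1E-6 cm/s). Efflux ratio taken as Papp basolateral-to-apical divided by Papp apical-to-basolateral.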
# [13] = Protein binding in dog plasma; type: ADME, cell-free, Canis lupus familiaris; conditions: read-out: PPB (converted)
# [14] = Drug elimination in Beagle dog urine by LC-MS/MS analysis; type: ADME, Canis lupus familiaris; conditions: read-out: Drug excretion
# [15] = Intrinsic clearance in dog liver microsomes; type: ADME, Canis lupus familiaris, microsome; conditions: read-out: CLH
# [16] = Solubility of compound; type: physicochemical
# [17] = Apparent permeability across basolateral to apical side in human Caco2 cells at pH 7.4; type: ADME, cell-based; conditions: Caco-2, pH 7.4
# Canis familiaris [18] = species on record: Canis familiaris; assay: Drug metabolism in Beagle dog assessed as hydroxylation of 5-methyl of indole ring by LC-MS/MS analysis; type: ADME, organism-based, Canis lupus familiaris; conditions: in vivo
# [19] = Clearance in Beagle dog at 1 mg/kg, iv or 2 mg/kg, po after 24 hrs by LC-MS/MS analysis; type: ADME, organism-based, Canis lupus familiaris; conditions: in vivo; how it was run: as §1
# [20] = Volume of distribution in Beagle dog at 1 mg/kg, iv or 2 mg/kg, po after 24 hrs by LC-MS/MS analysis; type: ADME, organism-based, Canis lupus familiaris; conditions: in vivo; how it was run: as §1
# [21] = Apparent permeability across apical to basolateral side in human Caco2 cells at pH 7.4; type: ADME, cell-based; conditions: Caco-2, pH 7.4
# [22] = Time dependent inhibition of CYP450 in human liver microsomes; type: ADME
# Cytochrome P450 2D6 = Cytochrome P450 2D6 (Homo sapiens, UniProt P10635); assay: Inhibition of CYP2D6 (unknown origin); type: ADME
# [23] = molecular target: T3, Growth hormone secretagogue receptor type 1; assay: Agonist activity at human GHS receptor assessed as intracellular myo-IP1 secretion after 90 mins by HTRF analysis; type: functional, cell-based; conditions: read-out: EC50
# [24] = molecular target: Voltage-gated inwardly rectifying potassium channel KCNH2 (Homo sapiens, UniProt Q12809); assay: Inhibition of human ERG expressed in CHO cells; type: cell-based
# How it was run: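 hERG currents recorded from CHO cells expressing hERG.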
# Cytochrome P450 1A2 = molecular target: T4, Cytochrome P450 1A2 (Homo sapiens, UniProt P05177); assay: Inhibition of CYP1A2 (unknown origin); type: ADME
# T4 sequence (P05177 whole entry): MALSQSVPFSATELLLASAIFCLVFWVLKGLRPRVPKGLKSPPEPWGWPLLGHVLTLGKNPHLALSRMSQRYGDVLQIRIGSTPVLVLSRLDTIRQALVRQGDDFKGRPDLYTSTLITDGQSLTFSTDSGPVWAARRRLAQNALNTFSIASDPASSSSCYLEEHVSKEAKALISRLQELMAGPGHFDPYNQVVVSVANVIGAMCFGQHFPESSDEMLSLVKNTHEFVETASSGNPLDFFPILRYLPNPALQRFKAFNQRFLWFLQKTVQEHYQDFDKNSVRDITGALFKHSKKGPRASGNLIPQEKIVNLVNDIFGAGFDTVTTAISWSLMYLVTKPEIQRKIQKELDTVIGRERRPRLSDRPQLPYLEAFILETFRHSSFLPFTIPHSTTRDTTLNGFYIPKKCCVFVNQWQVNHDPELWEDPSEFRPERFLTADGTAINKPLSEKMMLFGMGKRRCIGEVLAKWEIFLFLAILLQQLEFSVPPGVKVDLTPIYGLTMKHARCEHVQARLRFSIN
# [25] = Half life in Beagle dog at 2 mg/kg, po after 24 hrs by LC-MS/MS analysis; type: ADME, organism-based, Canis lupus familiaris; conditions: in vivo; how it was run: as §1
# [26] = Clearance in Han-Wister rat at 1 mg/kg, iv bolus or 2 mg/kg, po after 24 hrs by LC-MS/MS analysis; type: ADME, organism-based; conditions: Han-Wistar, in vivo
# How it was run: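 Male Han Wistar rats (7–8 weeks, 200–300 g). IV bolus of about 1 mg/Kg via tail vein to two animals, in 5% DMSO/95% SBE-β-CD (30% w/v), pH 7.5. Oral dose of about 2 mg/Kg in the same vehicle. Jugular blood collected from pre-dose to 24 h. K2-EDTA plasma kept at -75±15 °C and analysed by LC-MS/MS.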
# [27] = Protein binding in rat plasma; type: ADME, cell-free; conditions: read-out: PPB (converted)
# Mu-type opioid receptor [28] = molecular target: T2, Mu-type opioid receptor; assay: Agonist activity at mu1-opioid receptor (unknown origin)
# [29] = 1-octanol/aqueous buffer distribution coefficient, log D of compound at pH 7.4; type: physicochemical; conditions: 1-octanol/aqueous buffer, read-out: logD
# [30] = Protein binding in human plasma; type: ADME, cell-free; conditions: read-out: PPB (converted)
# T1 sequence (P33261 whole entry): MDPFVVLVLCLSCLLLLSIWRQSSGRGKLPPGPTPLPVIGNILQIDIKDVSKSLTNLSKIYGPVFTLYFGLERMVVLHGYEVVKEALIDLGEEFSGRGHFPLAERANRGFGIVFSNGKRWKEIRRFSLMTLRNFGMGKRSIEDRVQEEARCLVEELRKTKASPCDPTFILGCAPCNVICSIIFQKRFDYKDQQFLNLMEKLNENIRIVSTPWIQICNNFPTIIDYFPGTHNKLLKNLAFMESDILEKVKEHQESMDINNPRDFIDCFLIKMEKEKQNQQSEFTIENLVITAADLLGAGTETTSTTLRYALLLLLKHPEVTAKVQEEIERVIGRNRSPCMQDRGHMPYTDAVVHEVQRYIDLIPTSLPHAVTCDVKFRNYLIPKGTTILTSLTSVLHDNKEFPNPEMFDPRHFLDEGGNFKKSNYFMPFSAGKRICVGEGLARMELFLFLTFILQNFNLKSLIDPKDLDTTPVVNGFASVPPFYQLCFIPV
# T2 sequence (P35372 whole entry): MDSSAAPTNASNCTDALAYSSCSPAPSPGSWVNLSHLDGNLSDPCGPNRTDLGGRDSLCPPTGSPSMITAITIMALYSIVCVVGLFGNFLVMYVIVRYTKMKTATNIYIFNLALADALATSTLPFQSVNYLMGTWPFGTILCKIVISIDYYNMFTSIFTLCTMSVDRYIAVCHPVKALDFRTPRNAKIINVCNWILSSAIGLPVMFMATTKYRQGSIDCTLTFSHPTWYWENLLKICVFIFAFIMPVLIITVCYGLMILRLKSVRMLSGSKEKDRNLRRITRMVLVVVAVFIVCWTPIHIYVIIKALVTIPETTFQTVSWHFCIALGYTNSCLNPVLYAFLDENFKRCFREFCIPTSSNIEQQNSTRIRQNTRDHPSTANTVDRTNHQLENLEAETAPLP
# T3 sequence (Q92847 whole entry): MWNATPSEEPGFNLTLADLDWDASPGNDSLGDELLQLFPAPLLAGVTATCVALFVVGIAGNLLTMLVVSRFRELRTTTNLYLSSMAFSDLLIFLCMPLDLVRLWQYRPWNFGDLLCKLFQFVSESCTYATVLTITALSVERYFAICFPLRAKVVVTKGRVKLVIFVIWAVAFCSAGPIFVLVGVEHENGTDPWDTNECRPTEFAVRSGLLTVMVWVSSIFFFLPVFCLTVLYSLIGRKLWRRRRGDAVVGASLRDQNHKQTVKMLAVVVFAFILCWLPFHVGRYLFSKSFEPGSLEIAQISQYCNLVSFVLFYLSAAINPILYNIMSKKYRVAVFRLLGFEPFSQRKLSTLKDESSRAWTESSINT
# Chain of Cytochrome P450 2D6 (P10635 whole entry): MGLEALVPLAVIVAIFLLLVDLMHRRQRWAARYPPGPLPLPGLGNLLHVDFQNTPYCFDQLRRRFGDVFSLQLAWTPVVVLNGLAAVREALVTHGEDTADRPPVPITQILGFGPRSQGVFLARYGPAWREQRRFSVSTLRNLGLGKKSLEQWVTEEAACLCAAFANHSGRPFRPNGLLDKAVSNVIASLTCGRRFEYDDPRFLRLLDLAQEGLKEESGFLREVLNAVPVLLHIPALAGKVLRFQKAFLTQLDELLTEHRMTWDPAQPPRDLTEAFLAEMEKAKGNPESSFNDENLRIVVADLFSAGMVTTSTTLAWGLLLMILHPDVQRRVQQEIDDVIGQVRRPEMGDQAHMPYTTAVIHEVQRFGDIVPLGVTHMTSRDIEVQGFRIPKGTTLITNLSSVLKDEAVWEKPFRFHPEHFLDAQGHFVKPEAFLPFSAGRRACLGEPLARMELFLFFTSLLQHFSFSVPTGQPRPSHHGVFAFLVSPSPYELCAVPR
# Chain of Cytochrome P450 3A4 (P08684 whole entry): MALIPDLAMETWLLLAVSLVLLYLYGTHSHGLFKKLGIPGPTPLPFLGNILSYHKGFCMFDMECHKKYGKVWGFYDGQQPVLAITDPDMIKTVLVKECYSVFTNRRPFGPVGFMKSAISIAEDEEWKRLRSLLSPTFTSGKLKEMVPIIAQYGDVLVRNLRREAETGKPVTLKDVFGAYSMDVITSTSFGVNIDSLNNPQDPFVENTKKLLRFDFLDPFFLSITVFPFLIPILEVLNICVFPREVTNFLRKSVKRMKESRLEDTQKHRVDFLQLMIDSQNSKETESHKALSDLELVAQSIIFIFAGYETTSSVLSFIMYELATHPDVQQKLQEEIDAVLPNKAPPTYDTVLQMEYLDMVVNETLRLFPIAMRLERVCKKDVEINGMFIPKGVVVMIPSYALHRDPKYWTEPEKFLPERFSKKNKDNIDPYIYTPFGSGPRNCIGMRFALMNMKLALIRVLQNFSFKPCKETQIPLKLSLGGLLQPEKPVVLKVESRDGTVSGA
# Chain of Voltage-gated inwardly rectifying potassium channel KCNH2 (Q12809 whole entry): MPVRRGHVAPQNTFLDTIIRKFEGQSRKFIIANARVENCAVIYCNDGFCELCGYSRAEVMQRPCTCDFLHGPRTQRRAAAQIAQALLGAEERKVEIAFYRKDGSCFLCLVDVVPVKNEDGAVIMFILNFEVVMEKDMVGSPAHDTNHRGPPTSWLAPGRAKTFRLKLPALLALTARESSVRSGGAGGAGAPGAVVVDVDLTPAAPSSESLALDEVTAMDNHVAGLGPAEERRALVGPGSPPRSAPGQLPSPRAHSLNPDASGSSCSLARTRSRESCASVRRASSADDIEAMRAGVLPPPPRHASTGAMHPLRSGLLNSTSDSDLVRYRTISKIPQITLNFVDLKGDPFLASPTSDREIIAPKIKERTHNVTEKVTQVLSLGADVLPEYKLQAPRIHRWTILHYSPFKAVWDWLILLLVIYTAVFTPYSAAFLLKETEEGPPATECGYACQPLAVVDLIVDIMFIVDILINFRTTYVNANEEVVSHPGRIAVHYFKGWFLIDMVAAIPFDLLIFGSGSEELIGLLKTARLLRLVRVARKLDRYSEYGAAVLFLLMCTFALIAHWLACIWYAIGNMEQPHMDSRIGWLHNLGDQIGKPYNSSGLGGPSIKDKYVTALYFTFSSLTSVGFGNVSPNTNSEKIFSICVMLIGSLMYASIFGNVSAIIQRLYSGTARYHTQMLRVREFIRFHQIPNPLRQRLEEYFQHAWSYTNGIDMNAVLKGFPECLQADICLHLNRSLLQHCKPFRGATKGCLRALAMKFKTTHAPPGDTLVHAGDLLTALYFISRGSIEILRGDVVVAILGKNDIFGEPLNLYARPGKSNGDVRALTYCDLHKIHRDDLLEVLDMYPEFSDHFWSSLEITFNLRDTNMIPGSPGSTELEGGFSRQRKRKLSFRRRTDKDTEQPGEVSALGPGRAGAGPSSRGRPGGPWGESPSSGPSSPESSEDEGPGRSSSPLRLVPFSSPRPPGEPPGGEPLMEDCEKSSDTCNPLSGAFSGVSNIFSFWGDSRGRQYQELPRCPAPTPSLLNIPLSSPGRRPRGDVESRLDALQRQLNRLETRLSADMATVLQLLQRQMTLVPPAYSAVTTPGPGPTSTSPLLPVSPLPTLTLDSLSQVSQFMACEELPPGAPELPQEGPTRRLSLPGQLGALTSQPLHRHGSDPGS
# Chain of Cytochrome P450 2C9 (P11712 whole entry): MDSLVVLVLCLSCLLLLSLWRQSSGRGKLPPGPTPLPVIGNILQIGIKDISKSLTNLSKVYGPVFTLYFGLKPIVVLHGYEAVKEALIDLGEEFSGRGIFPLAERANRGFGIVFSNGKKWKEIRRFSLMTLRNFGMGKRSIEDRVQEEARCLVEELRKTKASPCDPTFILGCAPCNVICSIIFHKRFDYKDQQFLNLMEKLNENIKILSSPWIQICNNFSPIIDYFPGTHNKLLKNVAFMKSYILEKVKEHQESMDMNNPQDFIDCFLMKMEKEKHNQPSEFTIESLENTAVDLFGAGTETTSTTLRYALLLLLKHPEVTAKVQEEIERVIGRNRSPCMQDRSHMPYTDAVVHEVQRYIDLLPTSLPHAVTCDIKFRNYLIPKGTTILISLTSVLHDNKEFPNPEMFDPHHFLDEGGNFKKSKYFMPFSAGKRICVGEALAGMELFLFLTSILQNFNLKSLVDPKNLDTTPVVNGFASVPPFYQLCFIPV
compound,measurement,setting,value
CN(C)CCNC(=O)[C@H]1c2ccccc2C[C@@H]1NC(=O)c1cc2ccccc2[nH]1,CL,Rattus norvegicus,> 5%
same,Drug metabolism,Cytochrome P450 2C19 [1],Metabolite_Detected
same,IC50,Cytochrome P450 3A4,> 20000 nM
same,Kp uu at 24 h,[2],< 0.02
same,IC50,Cytochrome P450 2C9,> 20000 nM
same,IC50,Mu-type opioid receptor [3],234 nM
same,microsomal CLint,[4],48 µL/min/mg
same,IC50,Cytochrome P450 2C19 [5],> 20000 nM
same,microsomal CLint,[6],4 to 9 µL/min/mg
same,Fa at 24 h,[7],20%
same,bioavailability,[8],9 to 13%
same,Activity,Canis familiaris [9],Active
same,IC50,[10],4 nM
same,Papp A→B,[11],< 2.4 ×10⁻⁶ cm/s
same,efflux ratio,[12],67.2
same,fraction unbound,[13],0.92
same,dose excreted,[14],2%
same,microsomal CLint,[15],9 µL/min/mg
same,solubility,[16],100 µM
same,Papp B→A,[17],17.7 ×10⁻⁶ cm/s
same,Drug metabolism,Canis familiaris [18],Metabolite_Detected
same,clearance,[19],18.8 to 26 mL/min/kg
same,Vd,[20],4.8 to 5.8 L/kg
same,Papp A→B,[21],0.6 ×10⁻⁶ cm/s
same,TDI,[22],Not Active
same,IC50,Cytochrome P450 2D6,> 20000 nM
same,EC50,[23],2 nM
same,IC50,[24],31600 nM
same,IC50,Cytochrome P450 1A2,> 20000 nM
same,half-life,[25],13.2 to 16.6 h
same,clearance,[26],170 mL/min/kg
same,fraction unbound,[27],0.96
same,IC50,Mu-type opioid receptor [28],79.4 nM
same,logD,[29],2.4
same,fraction unbound,[30],0.88
